# Experimental data taken from the EternaBench riboswitch data.
# Legend:
# MS2 coat protein [1] = test: apparent Kd, MS2 coat protein; higher = weaker binding; RNA-MaP array
# In short: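 On an Illumina sequencing chip, sequenced DNA templates served for transcription of the designed RNAs, which were then bound at room temperature by fluorescently labeled MS2 coat protein at 1.5 nM to 3 μM, with or without input ligand. Apparent Kd is the median of the fits to each cluster's binding curve. Only designs measured on at least 10 clusters were kept.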
# MS2 coat protein [2] = test: apparent Kd, MS2 coat protein; higher = weaker binding; RNA-MaP array; FMN 200 µM where present
# In short: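 The apparent Kd comes from binding curves fitted cluster by cluster, filtered, and summarised as a median. Those curves followed SNAP-549-labelled MS2 coat protein from 0.7 or 1.5 nM, doubling to 3 µM, on Illumina sequencing-chip clusters where stalled E. coli RNA polymerase had transcribed the designs, without and then with constant ligand. The buffer was 100 mM Tris-HCl pH 7.5, 80 mM KCl, 4 mM MgCl2, BSA, DTT, yeast tRNA and Tween-20, and green signal was normalised to red-channel RNA signal and control-cluster median Fmax.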
# [3] = designed as: ON switch for flavin mononucleotide, no ligand
# [4] = ligand present: flavin mononucleotide, designed as: ON switch for flavin mononucleotide
# [5] = designed as: OFF switch for flavin mononucleotide, no ligand
# [6] = ligand present: flavin mononucleotide, designed as: OFF switch for flavin mononucleotide
# [7] = designed as: ON switch for theophylline, no ligand
# [8] = ligand present: theophylline, designed as: ON switch for theophylline
# [9] = designed as: OFF switch for tryptophan, no ligand
# [10] = ligand present: tryptophan, designed as: OFF switch for tryptophan
# [11] = designed as: OFF switch for theophylline, no ligand
# [12] = ligand present: theophylline, designed as: OFF switch for theophylline
sequence,measurement,setting,value
UAGCAGUUCACAGGAUAUAGUUUGCGAUAAGUUUAUUUAUGAGAGACAUGAGGAUCACCCAUGUACUAGAAGGGUGAGAAAUAA,apparent Kd,MS2 coat protein [1]; [3],0.461 µM
same,apparent Kd,MS2 coat protein [1]; [4],0.13 µM
AUUGAACGUGCAGGAUAUCAAAACCGGAAUCGUUGAGAAGGGCAGUAAUCGGAGAGCACAUGAGGAUCACCCAUGUUCAAUCGA,apparent Kd,MS2 coat protein [1]; [3],0.0159 µM
same,apparent Kd,MS2 coat protein [1]; [4],0.00932 µM
GUAACGGAAGGAUAUACGCUUUAAUGGACAGGUUCGAUGGCACAUGAGGAUCACCCAUGUAGAAGGUCCCUAAA,apparent Kd,MS2 coat protein [1]; [5],0.0108 µM
same,apparent Kd,MS2 coat protein [1]; [6],0.0134 µM
CCGAUAAUCAAACAUGAGGAUCACCCAUGUUCUGGACGGUUCGAGGAUAUGGCACAAGGUAUCUUCCAGAAGGCGAGCCGGUGA,apparent Kd,MS2 coat protein [1]; [3],0.00804 µM
same,apparent Kd,MS2 coat protein [1]; [4],0.00598 µM
CACUAUGAGGUCGAUACCAGUACUGAGUUGUACAUGAGGAUCACCCAUGUAAAUGUUCGCUACCCUUGGCAGCGAUAACAUUGCA,apparent Kd,MS2 coat protein [1]; [7],0.43 µM
same,apparent Kd,MS2 coat protein [1]; [8],0.554 µM
GGUUCCUCAACGGCCGCCACUUACUGGAUUAGUGGACCUACUUGCAACAUGAGGAUCACCCAUGUAAGGACCGGGUUGCUCCCAA,apparent Kd,MS2 coat protein [1]; [9],0.0682 µM
same,apparent Kd,MS2 coat protein [1]; [10],0.0792 µM
GAUCUCCGCGAGAAGGCUGAGCGGUCACUAGCCAGAGGAUAUCGUCACGCGCAGGGAAAACAUGAGGAUCACCCAUGUGUAAGU,apparent Kd,MS2 coat protein [1]; [5],0.0107 µM
same,apparent Kd,MS2 coat protein [1]; [6],0.0106 µM
GAUGCACAUGAGGAUCACCCAUGUCCUGAUACCAGAACGCGACUUUUCCCUUGGCAGCAGAAUUCACUUUUUUACAUUCAUACUG,apparent Kd,MS2 coat protein [1]; [7],0.0221 µM
same,apparent Kd,MS2 coat protein [1]; [8],0.0229 µM
AAUCAACUUAGAGGAUAUAAGCUUAAAAUAGGGUUAGAAGGCUAUGGUACUAAUGAUCCGUCAACAUGAGGAUCACCCAUGUAG,apparent Kd,MS2 coat protein [1]; [5],0.045 µM
same,apparent Kd,MS2 coat protein [1]; [6],0.0372 µM
AAAACAUGAGGAUCACCCAUGUUGAUCAAACACCAGACCAAGAGAAGGAUCAGCACCGAGUGAUGAAAGGAUAUCUAUUAACGG,apparent Kd,MS2 coat protein [1]; [3],0.0392 µM
same,apparent Kd,MS2 coat protein [1]; [4],0.0238 µM
AUAACACAUGAGGAUCACCCAUGUAAGGAUAUAGUAGCAAUGGAAAGAAAUCUAUCCUCUAGAAGGUACACGGC,apparent Kd,MS2 coat protein [1]; [5],0.0185 µM
same,apparent Kd,MS2 coat protein [1]; [6],0.0153 µM
CGCCUACAGGUGUACUAUUGUGGUGAAGAUACCAGAUAGCCCAAUAUCCCUUGGCAGCUUCAGACAUGAGGAUCACCCAUGUAUC,apparent Kd,MS2 coat protein [1]; [11],0.0155 µM
same,apparent Kd,MS2 coat protein [1]; [12],0.0276 µM
UGCGACAAGUGAAUACUUUGUUCUAGAGAUACCAGUUCCCGAGUGAACCCUUGGCAGCUCCCAACAUGAGGAUCACCCAUGUAUU,apparent Kd,MS2 coat protein [1]; [11],0.0145 µM
same,apparent Kd,MS2 coat protein [1]; [12],0.0285 µM
GACAUGGGACAGAAGGCGCGUCACAUUUUUAUGCGAGGAUAUGUCACUACAUGAGGAUCACCCAUGUGAGUUGGGAUCUCGAAA,apparent Kd,MS2 coat protein [1]; [5],0.0265 µM
same,apparent Kd,MS2 coat protein [1]; [6],0.0641 µM
UUCAUUUUCUAGGAUAUGUACCAGAAAAUAGUUACAGAAGGAGAGACAUGAGGAUCACCCAUGUUGGCAACAGC,apparent Kd,MS2 coat protein [1]; [5],0.0107 µM
same,apparent Kd,MS2 coat protein [1]; [6],0.0116 µM
GGUGUUACGUCGGCCGCCACUAUACUACAUGAGGAUCACCCAUGUCAUCCCUUCAAUUGGUAGCCUAGGACCGGGACAGAAUUCG,apparent Kd,MS2 coat protein [1]; [9],0.0434 µM
same,apparent Kd,MS2 coat protein [1]; [10],0.0472 µM
AUAGUGUAAGGAUAUGUAGAGAGCUAGAAAAUACAAACAAUACAGAAGGUACAUGAGGAUCACCCAUGUGAUUG,apparent Kd,MS2 coat protein [1]; [5],0.0144 µM
same,apparent Kd,MS2 coat protein [1]; [6],0.0263 µM
GUGAUGCAGCAGAAGGGAUCGCUAAGGUUGUAAUCAGGAUAUGCAGUCGCUAGGGCGCCUCGACAUGAGGAUCACCCAUGUUUG,apparent Kd,MS2 coat protein [1]; [5],0.0527 µM
same,apparent Kd,MS2 coat protein [1]; [6],0.0617 µM
GCCACGCUAGAAGGAUAUUUGCCAUAAGUACGGAAAGAAGGUCUCGCCGGAUCGAACAUGAGGAUCACCCAUGUGUGGGUCAGA,apparent Kd,MS2 coat protein [1]; [3],0.0438 µM
same,apparent Kd,MS2 coat protein [1]; [4],0.026 µM
GCAAUAGCAUGAGGAUAUGCUGGAGUUUAGACAGCAGAAGGCAUGUCAUAAGACAUGAGGAUCACCCAUGUAAUUACAAUAGCA,apparent Kd,MS2 coat protein [2]; [3],0.0578 µM
same,apparent Kd,MS2 coat protein [2]; [4],0.0104 µM
GGGUUUGGAGGAUAUACAAUGGGUUUGGGAAACCGGGCCCUACAUGAGGAUCACCCAUGUAGAAGGCCGGGCCC,apparent Kd,MS2 coat protein [2]; [5],0.0148 µM
same,apparent Kd,MS2 coat protein [2]; [6],0.0158 µM
UAGUAUUAGCGAGGAUAUCGUAUGUUCAAUUUUUUAUAUUGUUUACAUGAGGAUCACCCAUGUUACGAGAAGGCGCAUGGGAUU,apparent Kd,MS2 coat protein [2]; [3],0.466 µM
same,apparent Kd,MS2 coat protein [2]; [4],0.0858 µM
GUAGGGUCAGGAUAUACUGGCUGAGGGAUGUAUUGUAGUUGGUAGAAGGGACAUGAGGAUCACCCAUGUAAGUA,apparent Kd,MS2 coat protein [2]; [5],0.0354 µM
same,apparent Kd,MS2 coat protein [2]; [6],0.034 µM
ACAUUGCGAGGAUAUACAUGAGGAUCACCCAUGUGGUAGUAGAUACGGUAGGGCUAGUGUAGAAGGUGUCAUGG,apparent Kd,MS2 coat protein [2]; [5],0.137 µM
same,apparent Kd,MS2 coat protein [2]; [6],0.131 µM
ACAUUUUAUGCAGGAUAUUGACAUAGGAUUAAACAAGAAGGGCAUUACAUGAGGAUCACCCAUGUUUUAUUGGUAUAUAAGUUC,apparent Kd,MS2 coat protein [2]; [6],0.014 µM
AGCUAGUCAGGAUAUACAUGAGGAUCACCCAUGUAAACUUUUAGUUUAAUUUGAAUGUGUAGAAGGGACAUAAA,apparent Kd,MS2 coat protein [2]; [5],0.0217 µM
same,apparent Kd,MS2 coat protein [2]; [6],0.0241 µM
